Results collected from several papers.
Lines come from different studies, so protocols differ.
Observed: cell growth or viability

Compound	cell line	test	setting	IC50
Cc1cccc(-n2ncc(Cl)c(Cl)c2=O)c1	NCI-H2444	resazurin	96 h	240 nM
CCCCC/C=C\C/C=C\C/C=C\C/C=C\CCCC(=O)NCCO	ReNcell VM		24 h	~8000 nM
COc1cc(NC(=O)C(=O)[C@H](CC(C)C)NC(=O)[C@H](CC(C)C)NC(=O)[C@H](CC(C)C)NC(=O)c2ccc(-c3ccc(C(C)=O)cc3)o2)cc(OC)c1	RPMI-8226	MTS	72 h	36.1 nM
COc1ccc2[nH]cc(CCNc3nccc(Nc4cccc5c4ccn5C)n3)c2c1	RPMI-8226	fluorescence	72 h	12 nM
O=C(O)CCCc1ccc(N(CCCl)CCCl)cc1	IOSE-144	CCK-8	48 h	16500 nM
CCOP(=S)(OCC)Oc1nc(Cl)c(Cl)cc1Cl	ReNcell VM		24 h	~9900 nM
Cc1cc(N(CCO)CCO)ccc1C(=O)O	ACHN			> 10 µg/mL
C=C(C)[C@H]1Cc2c(ccc3c2O[C@@H]2COc4cc(OC)c(OC)cc4[C@@H]2C3=O)O1	ReNcell VM		24 h	270 nM
CC(C)C[C@H](NC(=O)OCc1ccccc1)C(=O)N[C@@H](Cc1c[nH]c2ccccc12)C(=O)N[C@@H](CC(C)C)C(=O)C(=O)Nc1cccc(S(C)(=O)=O)c1	RPMI-8226	MTS	72 h	33.2 nM
N[C@@H](Cc1ccc(N(CCCl)CCCl)cc1)C(=O)O	IOSE-144	CCK-8	48 h	> 50000 nM
CC(C)C[C@H](NC(=O)OCc1ccccc1)C(=O)N[C@@H](CC(C)C)C(=O)N[C@@H](CC(C)C)C(=O)C(=O)Nc1cccc2cnccc12	RPMI-8226	MTS	72 h	133 nM
C[C@H]1O[C@@H](O[C@H]2[C@@H](O)C[C@H](O[C@H]3[C@@H](O)C[C@H](O[C@H]4CC[C@@]5(C)[C@H](CC[C@@H]6[C@@H]5C[C@@H](O)[C@]5(C)[C@@H](C7=CC(=O)OC7)CC[C@]65O)C4)O[C@@H]3C)O[C@@H]2C)C[C@H](O)[C@@H]1O	ReNcell VM	imaging	24 h	~2020 nM
CC(=O)c1cccc(NC(=O)C(=O)[C@H](CC(C)C)NC(=O)[C@H](Cc2ccccc2)NC(=O)[C@H](CC(C)C)NC(=O)OCc2ccccc2)c1	RPMI-8226	MTS	72 h	163 nM
Cc1cc(N(CCO)CCO)ccc1C=O	ACHN			> 10 µg/mL
